From ChEMBL document CHEMBL4396885, “Thioether-based 2-aminobenzamide derivatives: Novel HDAC inhibitors with potent in vitro and in vivo antitumor activity” (Eur J Med Chem, 2019) come the findings set out here.

In data set [1] the target is Histone deacetylase 2 (Homo sapiens, UniProt Q92769). Description: Inhibition of recombinant human HDAC2 assessed as decrease in deacetylation of FLUOR DE LYS Green substrate preincubated for 10 mins followed by substrate addition and measured after 30 mins by fluorescence based assay.
Data set [2] concerns A549. The experiment in a line: Antiproliferative activity against human A549 cells assessed as growth inhibition at 2 uM after 72 hrs by CCK-8 assay relative to control. Particulars: A549, 72 h, read-out: GI. The format is functional.
Data set [3] deals with A-375. The experiment in a line: Antiproliferative activity against human A375 cells assessed as growth inhibition at 8 uM after 72 hrs by CCK-8 assay relative to control. The note with it: A-375, 72 h, read-out: GI. Format: functional. A general note: Tetrazolium dyes change colour on reduction, which living cells bring about.
Data set [4] has as its system SMMC-7721. The experiment in a line: Antiproliferative activity against human SMMC7721 cells assessed as growth inhibition at 2 uM after 72 hrs by CCK-8 assay relative to control. The note with it: SMMC-7721, 72 h, read-out: GI. Format: functional.
Data set [5] relates to A-375. Description: Antiproliferative activity against human A375 cells assessed as decrease in cell viability after 72 hrs by CCK-8 assay. Format: functional, cell-based. The note with it: A-375, 72 h. In short, it runs like this: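 Cells grown to 70–85% confluence (A375, A549, HCT116 in RPMI1640; HeLa, SMMC7721 in DMEM; 10% FBS, 37 °C, 5% CO2), seeded 4000/well, dosed after 12 h across a concentration range, incubated 72 h, then CCK-8 for 1 h; absorbance at 450 nm. IC50 as mean ± SD of three separate experiments.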

The test system of data set [6] is A549. Description: Induction of apoptosis in human A549 cells assessed as late apoptotic cells at 1 uM after 48 hrs by Annexin V-FITC/propidium iodide staining based flow cytometry (reference value: 0.637%). Format: functional. Put shortly:
(§1)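 A549 seeded 4×10⁶ cells/well, dosed after 12 h with compound at various concentrations, harvested after 48 h. Resuspended in annexin-binding buffer, stained with Annexin V-FITC and propidium iodide for 15 min in the dark, analysed by flow cytometry; means of three separate experiments.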

Data set [7] deals with A549. Description: Induction of apoptosis in human A549 cells assessed as viable cells at 2 uM after 48 hrs by Annexin V-FITC/propidium iodide staining based flow cytometry (reference value: 98%). The format is functional. The note with it: A549, 48 h, read-out: Activity. Put shortly:
as §1

Data set [8] relates to A549. The experiment in a line: Cell cycle arrest in human A549 cells assessed as accumulation of cells at S phase at 1 uM after 48 hrs by propidium iodide staining-based flow cytometry (reference value: 12.83%). The format is functional. For orientation: A flow cytometer gives signals particle by particle.
Data set [9] concerns A549. Description: Cell cycle arrest in human A549 cells assessed as accumulation of cells at G2/M phase at 1 uM after 48 hrs by propidium iodide staining-based flow cytometry (reference value: 13.62%). Format: functional.
The subject of data set [10] is A549. The experiment in a line: Cell cycle arrest in human A549 cells assessed as accumulation of cells at S phase at 2 uM after 48 hrs by propidium iodide staining-based flow cytometry (reference value: 12.83%). Format: functional.
A short description of data set [11]: AUC (0 to infinity) in ICR mouse at 4 mg/kg, iv after 0.08 to 24 hrs by LC-MS/MS analysis. The format is ADME, organism-based. More on the design: dose 4 mg/kg, time infinity, route intravenous. The note with it: in vivo. Put shortly:
(§2)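 Male ICR mice (29.7~37.4 g), single iv dose 4 mg/kg in DMSO:40% SBE-β-CD 20:80 (v/v). Retro-orbital blood at 0.08–24 h into EDTA-K2 tubes; plasma protein-precipitated with acetonitrile containing internal standards, analysed by LC-MS/MS; n=3 per time point; noncompartmental analysis.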

The nature of data set [12]: Volume of distribution at steady state n ICR mouse at 4 mg/kg, iv after 0.08 to 24 hrs by LC-MS/MS analysis. The format is ADME, organism-based. The note with it: in vivo, read-out: Vdss. In short, it runs like this: as §2
The nature of data set [13]: Toxicity against nude Balb/c mouse xenografted with human A549 cells assessed as no change in body weight at 25 mg/kg, ip administered twice per day for 21 days and measured every 3 days during compound dosing. The format is organism-based. The note with it: in vivo. In short, it runs like this:
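Female BALB/c nude mice, 5–6 weeks, implanted s.c. in right axilla with 3×10⁶ A549 cells; randomized at ~95 mm³ tumor volume, 4 per group. Dosed ip 25 mg/kg twice daily for 21 days; vehicle controls got DMA & 5% Solutol HS-15 (5:95). Tumor size (V=length×width²/2) and body weight measured every 3 days; TGI from volume change relative to control.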
In general terms: Xenograft models place foreign cells or tissue in a host animal.

Chain of Histone deacetylase 2 (Q92769 whole entry): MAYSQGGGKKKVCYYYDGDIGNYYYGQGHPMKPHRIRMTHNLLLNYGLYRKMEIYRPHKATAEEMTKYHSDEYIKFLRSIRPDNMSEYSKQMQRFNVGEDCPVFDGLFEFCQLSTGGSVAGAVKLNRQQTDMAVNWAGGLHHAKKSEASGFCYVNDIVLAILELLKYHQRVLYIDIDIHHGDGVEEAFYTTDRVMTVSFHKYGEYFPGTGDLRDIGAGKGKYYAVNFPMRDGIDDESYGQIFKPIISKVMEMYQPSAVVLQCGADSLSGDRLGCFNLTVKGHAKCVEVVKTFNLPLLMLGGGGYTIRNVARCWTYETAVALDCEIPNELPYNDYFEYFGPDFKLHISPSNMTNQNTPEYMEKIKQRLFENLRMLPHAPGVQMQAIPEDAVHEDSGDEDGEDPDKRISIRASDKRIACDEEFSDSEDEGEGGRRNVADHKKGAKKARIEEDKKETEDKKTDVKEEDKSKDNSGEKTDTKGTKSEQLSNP

As to `COc1ccc(SCc2ccc(C(=O)Nc3ccccc3N)cc2)cc1`, the IC50 is 205 nM in data set [1] and 3010 nM in data set [5]. Further, the results for the inhibition of growth at 2 µM in data set [2] and in data set [4] were 45.7% and 33.1%, respectively. Also, the inhibition of growth at 8 µM in data set [3] came to 81.8%. In addition, the Activity in data set [6] is 10.8%; in data set [8], 20.63%; in [9], 38.3%; in [10], 12.64%; in [13], “Non-Toxic”. The viability at 2 µM in [7] turned out to be 47.5%. For the same molecule, the AUC(0-inf) in data set [11] worked out at 740 ng·h/mL. The Vd in [12] was found to be 1.74 L/kg.
On to `CCc1ccc(SCc2ccc(C(=O)Nc3ccccc3N)cc2)cc1`, for which the 50% inhibitory concentration (IC50) was 144 nM in [1] and 2420 nM in data set [5]. The inhibition of growth at 2 µM was determined as 53.6% in [2] and 25.7% in [4]. The inhibition of growth at 8 µM in data set [3] came out at 71.1%. The Activity was 14.6% in [6]; 9.74% in [8]; 59.87% in data set [9]; 9.52% in data set [10]; “Non-Toxic” in data set [13]. Also, in data set [7], the viability at 2 µM worked out at 63.5%. Also, in [11], the AUC(0-inf) turned out to be 874 ng·h/mL. Further, the Vd in data set [12] amounted to 3.46 L/kg.

What is called IC50 is the concentration at which inhibition is half-maximal. As a reminder, the AUC(0-inf) is the area under the concentration-time curve extrapolated to infinity. A low value points to low exposure.
